Common to all, as to format: functional
The subject of assay [1] is Haemophilus influenzae. As to the kind of experiment: The compound was tested for antibacterial activity against sensitive Haemophilus influenzae C.L.
Assay [2] concerns Staphylococcus aureus. As to the kind of experiment: Antibacterial activity against methicillin resistant Staphylococcus aureus S13E. A digest of the protocol: (§1)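 Agar dilution susceptibility test following a previously published method; value recorded as MIC. Racemic compounds were separated by preparative HPLC and only the R epimers were tested.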
In assay [3] the test system is Staphylococcus epidermidis. As to the kind of experiment: The compound was tested for antibacterial activity against Staphylococcus epidermidis EP11.
The subject of assay [4] is Staphylococcus aureus. Nature of the assay: Antibacterial activity against penicillin G sensitive Staphylococcus aureus X1.1.
For another assay, the system named is Streptococcus. As to the kind of experiment: The compound was tested for antibacterial activity against Streptococcus group D X66.
The subject of assay [5] is Staphylococcus aureus. As to the kind of experiment: Antibacterial activity against penicillin G resistant Staphylococcus aureus V41. The gist of the method:
as §1

In a further assay the test system is Streptococcus pyogenes. Nature of the assay: The compound was tested for antibacterial activity against Streptococcus pyogenes C203.
The subject of assay [6] is Staphylococcus aureus. As to the kind of experiment: Antibacterial activity against methicillin resistant Staphylococcus aureus X400. A digest of the protocol: as §1
The next assay deals with Streptococcus pneumoniae. Nature of the assay: The compound was tested for antibacterial activity against Streptococcus pneumoniae Park.
Assay [7] concerns Haemophilus influenzae. Nature of the assay: The compound was tested for antibacterial activity against resistant Haemophilus influenzae 76. A digest of the protocol: as §1
Assay [8] has as its system Staphylococcus aureus. Nature of the assay: Aantibacterial activity against methicillin resistant Staphylococcus aureus S13E. The gist of the method:
as §1

Assay [9] deals with Mus musculus. As to the kind of experiment: Dose administered subcutaneously in mice infected with Streptococcus pneumoniae. Particulars: sc. The gist of the method:
(§2)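 Mice were used in groups of 10 and inoculated with S. aureus, S. pyogenes or S. pneumoniae. Drug was given orally or subcutaneously at 1 and 5 h after inoculation. The ED50 was determined from the dosed groups.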

Assay [10] deals with Mus musculus. Nature of the assay: Dose administered orally in mice infected with Streptococcus pneumoniae. As to conditions: po. The gist of the method:
as §2

Assay [11] relates to Mus musculus. As to the kind of experiment: Dose administered orally in mice infected with Staphylococcus aureus. Particulars: po. The gist of the method: as §2
Assay [12] has as its system Mus musculus. Nature of the assay: Dose administered subcutaneously in mice infected with Streptococcus pyogenes. Particulars: sc. The gist of the method: as §2
The test system of assay [13] is Mus musculus. As to the kind of experiment: Dose administered orally in mice infected with Streptococcus pyogenes. Particulars: po. A digest of the protocol:
as §2

Assay [14] relates to Mus musculus. As to the kind of experiment: Dose administered subcutaneously in mice infected with Staphylococcus aureus. As to conditions: sc. A digest of the protocol:
as §2

Molecules are shown by their SMILES. Converted amounts (≈) assume the structure as drawn.

As for `CC1=C(C(=O)O)N2C(=O)C(NC(=O)C(N)c3cc4sccc4s3)C2SC1` (stereo not drawn), the MIC in the assay on Haemophilus influenzae [1] is 64 µg/mL (≈ 156 µM); against Staphylococcus aureus [2], 64 µg/mL (≈ 156 µM); in [3], 16 µg/mL (≈ 39.1 µM); in the assay on Staphylococcus aureus [4], 0.5 µg/mL (≈ 1.22 µM); in the assay with Streptococcus, over 64 µg/mL; against Staphylococcus aureus [5] it was 32 µg/mL (≈ 78.1 µM). Also, the MIC against Streptococcus pyogenes was 0.25 µg/mL (≈ 0.61 µM); with Staphylococcus aureus [6], over 64 µg/mL; against Streptococcus pneumoniae, 1 µg/mL (≈ 2.44 µM); in the assay with Haemophilus influenzae [7], 2 µg/mL (≈ 4.88 µM).

For `CC1=C(C(=O)O)N2C(=O)C(NC(=O)C(N)c3cccc4c(C)csc34)C2SC1` (stereo not drawn), the MIC in the assay with Haemophilus influenzae [1] was 8 µg/mL (≈ 19.2 µM); in assay [3], 8 µg/mL (≈ 19.2 µM); against Staphylococcus aureus [4], 2 µg/mL (≈ 4.79 µM); with Streptococcus, 64 µg/mL (≈ 153 µM); against Staphylococcus aureus [8] it was 64 µg/mL (≈ 153 µM); with Staphylococcus aureus [5], 16 µg/mL (≈ 38.3 µM). The MIC in the assay on Streptococcus pyogenes is 1 µg/mL (≈ 2.4 µM); against Staphylococcus aureus [6], 64 µg/mL (≈ 153 µM); in the assay on Streptococcus pneumoniae, 2 µg/mL (≈ 4.79 µM); in the assay with Haemophilus influenzae [7] it was 1 µg/mL (≈ 2.4 µM).

Turning to `CC1=C(C(=O)O)N2C(=O)C(NC(=O)C(N)c3cc4ccsc4s3)C2SC1` (stereo not drawn), the MIC against Haemophilus influenzae [1] was 8 µg/mL (≈ 19.5 µM); in the assay with Staphylococcus aureus [2] it was 16 µg/mL (≈ 39.1 µM); in assay [3], 4 µg/mL (≈ 9.77 µM); in the assay with Staphylococcus aureus [4] it was 0.5 µg/mL (≈ 1.22 µM); in the assay with Streptococcus, over 64 µg/mL; in the assay with Staphylococcus aureus [5] it was 32 µg/mL (≈ 78.1 µM). In addition, the MIC in the assay on Streptococcus pyogenes was 0.25 µg/mL (≈ 0.61 µM); against Staphylococcus aureus [6], over 64 µg/mL; in the assay on Streptococcus pneumoniae, 0.5 µg/mL (≈ 1.22 µM); in the assay on Haemophilus influenzae [7], 2 µg/mL (≈ 4.88 µM).

As for `CC1=C(C(=O)O)N2C(=O)C(NC(=O)C(N)c3cccc4sccc34)C2SC1` (stereo not drawn), the MIC in the assay with Haemophilus influenzae [1] is 4 µg/mL (≈ 9.91 µM); in the assay on Staphylococcus aureus [2] it was 64 µg/mL (≈ 159 µM); in assay [3] it was 16 µg/mL (≈ 39.7 µM); in the assay on Staphylococcus aureus [4], 2 µg/mL (≈ 4.96 µM); in the assay on Streptococcus it was 64 µg/mL (≈ 159 µM); against Staphylococcus aureus [5], 16 µg/mL (≈ 39.7 µM). For the same compound, the MIC was found to be 0.25 µg/mL (≈ 0.62 µM) in the assay with Streptococcus pyogenes, 64 µg/mL (≈ 159 µM) against Staphylococcus aureus [6], 1 µg/mL (≈ 2.48 µM) against Streptococcus pneumoniae and 2 µg/mL (≈ 4.96 µM) in the assay with Haemophilus influenzae [7].

In the case of `CC1=C(C(=O)O)N2C(=O)C(NC(=O)C(N)c3ccc4sccc4c3)C2SC1` (stereo not drawn), the MIC in the assay on Haemophilus influenzae [1] was 8 µg/mL (≈ 19.8 µM); in the assay with Staphylococcus aureus [2] it was 64 µg/mL (≈ 159 µM); in assay [3], 2 µg/mL (≈ 4.96 µM); against Staphylococcus aureus [4], 0.5 µg/mL (≈ 1.24 µM); with Streptococcus, 64 µg/mL (≈ 159 µM); in the assay with Staphylococcus aureus [5], 4 µg/mL (≈ 9.91 µM). For the same compound, the MIC stood at 0.125 µg/mL (≈ 0.31 µM) in the assay on Streptococcus pyogenes, 64 µg/mL (≈ 159 µM) against Staphylococcus aureus [6], 0.5 µg/mL (≈ 1.24 µM) in the assay with Streptococcus pneumoniae and 4 µg/mL (≈ 9.91 µM) against Haemophilus influenzae [7].

In the case of `CC(=O)N1CCc2cc(C(N)C(=O)NC3C(=O)N4C(C(=O)O)=C(C)CSC34)ccc21` (stereo not drawn), the ED50 was found to be 10.6 mg/kg with Mus musculus [9]; 9.3 mg/kg in the assay with Mus musculus [10]; 0.85 mg/kg with Mus musculus [11]; 0.79 mg/kg in the assay on Mus musculus [12]; 2.6 mg/kg in the assay with Mus musculus [13]; 2.11 mg/kg in the assay on Mus musculus [14]. Besides, the MIC against Haemophilus influenzae [1] was 16 µg/mL (≈ 37.2 µM); in the assay on Staphylococcus aureus [2], 64 µg/mL (≈ 149 µM); in assay [3], 8 µg/mL (≈ 18.6 µM); with Staphylococcus aureus [4], 2 µg/mL (≈ 4.65 µM); in the assay with Streptococcus, 64 µg/mL (≈ 149 µM); in the assay with Staphylococcus aureus [5] it was 64 µg/mL (≈ 149 µM). Also, the MIC in the assay with Streptococcus pyogenes stood at 1 µg/mL (≈ 2.32 µM); against Staphylococcus aureus [6], 64 µg/mL (≈ 149 µM); against Streptococcus pneumoniae, 1 µg/mL (≈ 2.32 µM); with Haemophilus influenzae [7] it was 8 µg/mL (≈ 18.6 µM).

In the case of `CC1=C(C(=O)O)N2C(=O)[C@@H](NC(=O)[C@H](N)c3ccccc3)[C@H]2SC1` [CEPHALEXIN ANHYDROUS], the ED50 with Mus musculus [9] was 30.5 mg/kg; with Mus musculus [10] it was 37 mg/kg; in the assay on Mus musculus [11], 0.9 mg/kg; in the assay on Mus musculus [12], 2.9 mg/kg; in the assay on Mus musculus [13] it was 1.77 mg/kg; in the assay with Mus musculus [14] it was 1.66 mg/kg. Besides, the MIC is 8 µg/mL (≈ 23 µM) against Haemophilus influenzae [1]; 32 µg/mL (≈ 92.1 µM) in assay [3]; 4 µg/mL (≈ 11.5 µM) in the assay with Staphylococcus aureus [4]; 0.5 µg/mL (≈ 1.44 µM) against Streptococcus pyogenes; 2 µg/mL (≈ 5.76 µM) against Streptococcus pneumoniae; 8 µg/mL (≈ 23 µM) with Haemophilus influenzae [7].

Broadly, the ED50 is the dose that gives a 50% effect, or the effect in half of the subjects.

Source of the values: ChEMBL document CHEMBL1123123, “Orally absorbable cephalosporin antibiotics. 2. Structure-activity studies of bicyclic glycine derivatives of 7-aminodeacetoxycephalosporanic acid” (1985).
